Tests used:
Assay type in all cases: cell-based, Saccharomyces cerevisiae
end3 cells (RH266-1D) [1] = test: a-factor sensitivity halo assay; conditions: 24 °C
Method in brief: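 Halo assay. Early log-phase cells were counted, washed with YPUAD and embedded in YPUAD containing 0.8% agar at 47°C. Disks containing α-factor were placed on the agar surface, and the radius of the growth-inhibition zone was read. The radius is logarithmically proportional to strain sensitivity.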

[2] = tested on: wild-type cells (RH144-3D); test: 35S-a-factor internalization assay; conditions: after a 34 °C preincubation; data not shown
end3 cells (RH266-1D) [3] = test: LY-CH accumulation in the vacuole; conditions: LY 4 mg/ml, fluorescence microscopy, minimum of 46 cells counted
Method in brief: (§1)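 Cells grown overnight at 24°C, then harvested and split. One half stayed at 24°C. The other was shifted slowly to 35°C by resetting the water bath, and lucifer yellow CH (4 mg/ml) was added once 35°C was reached. Cells were washed extensively in ice-cold 50 mM sodium succinate pH 5 with 10 mM sodium azide, then viewed by Nomarski and fluorescence optics with 20–25 s exposures. Cells with clear vacuolar staining were scored positive. Cells without staining but with a vacuole visible by Nomarski were scored negative.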

[4] = tested on: wild-type cells (RH144-3D); test: LY-CH accumulation in the vacuole; conditions: LY 4 mg/ml, fluorescence microscopy, minimum of 46 cells counted
Method in brief: as §1

end4 cells (RH268-1C) = test: LY-CH accumulation in the vacuole; conditions: LY 4 mg/ml, fluorescence microscopy, minimum of 46 cells counted
Method in brief: as §1

Compound: alpha-factor
- a-factor needed to form the same size halo, relative to end4 or wild-type cells (end3 cells (RH266-1D) [1]): approximately two times less

Compound: C[C@@H]1C[C@@H]([C@H](O)CC2CC(=O)NC(=O)C2)C(=O)[C@@H](C)C1 [cycloheximide]
- effect of cycloheximide on a-factor internalization kinetics [2]: identical to cells which receive no cycloheximide

Compound: Lucifer yellow-CH [LY]
- % of cells showing vacuolar labeling (end3 cells (RH266-1D) [3]; 24 °C, 2 h): 4%
- % of cells showing vacuolar labeling (end3 cells (RH266-1D) [3]; 35 °C, 1 h): 4%
- % of cells showing vacuolar labeling ([4]; 24 °C, 2 h): 92%
- % of cells showing vacuolar labeling ([4]; 35 °C, 1 h): 97%
- % of cells showing vacuolar labeling (end4 cells (RH268-1C); 24 °C, 2 h): 10%
- % of cells showing vacuolar labeling (end4 cells (RH268-1C); 35 °C, 1 h): 0%

— article PMC2119492 (The Journal of Cell Biology, 1993)
